{"data": "Measured values collected from several papers", "target": "Ephrin type-B receptor 4 (EPHB4, Homo sapiens, UniProt P54760)", "One construct used (P54760 16-987)": "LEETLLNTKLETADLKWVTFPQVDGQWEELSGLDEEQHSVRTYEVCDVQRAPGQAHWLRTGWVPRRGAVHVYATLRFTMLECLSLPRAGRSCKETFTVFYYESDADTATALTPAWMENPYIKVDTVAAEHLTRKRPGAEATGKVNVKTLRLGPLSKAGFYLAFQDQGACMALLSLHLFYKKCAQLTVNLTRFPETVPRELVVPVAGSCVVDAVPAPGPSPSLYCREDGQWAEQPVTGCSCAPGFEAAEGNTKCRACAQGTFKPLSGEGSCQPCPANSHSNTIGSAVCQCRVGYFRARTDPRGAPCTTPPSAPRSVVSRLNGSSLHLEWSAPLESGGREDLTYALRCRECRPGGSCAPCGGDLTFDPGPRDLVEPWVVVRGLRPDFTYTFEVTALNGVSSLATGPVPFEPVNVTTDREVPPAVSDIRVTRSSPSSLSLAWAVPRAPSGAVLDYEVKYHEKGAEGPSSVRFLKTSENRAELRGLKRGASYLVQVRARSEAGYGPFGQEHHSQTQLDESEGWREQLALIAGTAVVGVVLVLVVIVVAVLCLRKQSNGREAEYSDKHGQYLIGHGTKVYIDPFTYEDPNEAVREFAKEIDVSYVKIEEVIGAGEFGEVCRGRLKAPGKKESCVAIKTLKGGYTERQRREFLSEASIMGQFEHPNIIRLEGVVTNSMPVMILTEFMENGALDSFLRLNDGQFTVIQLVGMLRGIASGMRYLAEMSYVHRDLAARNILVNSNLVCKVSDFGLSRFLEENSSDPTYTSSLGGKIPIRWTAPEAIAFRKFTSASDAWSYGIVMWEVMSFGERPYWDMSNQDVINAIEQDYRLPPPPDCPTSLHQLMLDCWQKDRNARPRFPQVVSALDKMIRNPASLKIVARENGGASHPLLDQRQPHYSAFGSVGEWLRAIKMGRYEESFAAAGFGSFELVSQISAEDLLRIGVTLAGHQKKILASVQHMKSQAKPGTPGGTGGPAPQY", "note": "Each line is one published result; the experiments were not run side by side."}
{"Compound": "O=c1nc(-c2ccccn2)sc2ccccc12", "assay": "cell-free assay, competition with immobilised ligand", "setting": "1 µM", "remaining binding [%]": 100}
{"Compound": "O=C(NCC1CCOCC1)c1n[nH]cc1NC(=O)c1c(F)cccc1F", "assay": "binding, competition with immobilised ligand", "setting": "1 µM", "remaining binding [%]": 100}
{"Compound": "F[C@@H]1CCN(c2nccc(-c3cnn4ncccc34)n2)C1", "assay": "binding", "setting": "1 µM", "remaining binding [%]": 90}
{"Compound": "FC(F)(F)Oc1cccc(-c2cnc3ccc(-c4ccncc4)nn23)c1", "assay": "cell-free assay, competition with immobilised ligand", "setting": "5 µM", "remaining binding [%]": 87}
{"Compound": "CC1CCCN1c1nccc(-c2cnn3ncccc23)n1 (stereo not drawn)", "assay": "binding", "setting": "1 µM", "remaining binding [%]": 100}
{"Compound": "O=C(c1ccc(Nc2ncc(Cl)c(-c3cc4ccccc4s3)n2)cc1)N1CCC(N2CCCC2)CC1", "assay": "binding, competition with immobilised ligand", "setting": "1 µM", "remaining binding [%]": 65}
{"Compound": "CCN1CCN(Cc2ccc(C(=O)Nc3ccc(C)c(Oc4ccc5c(c4)CC(=O)N5)c3)cc2C(F)(F)F)CC1", "assay": "binding, competition with immobilised ligand", "setting": "1 µM", "remaining binding [%]": 90}
{"Compound": "Cn1cc(Cl)c2c(Oc3c(F)cc(Nc4cc(Cl)nc(N)n4)cc3F)ccnc21", "assay": "cell-free assay, competition with immobilised ligand", "setting": "0.1 µM", "remaining binding [%]": 100}
{"Compound": "N[C@@H]1CCN(c2nccc(-c3cnn4ncccc34)n2)C1", "assay": "binding", "setting": "1 µM", "remaining binding [%]": 100}
{"Compound": "O=C(c1ccc(Nc2nccc(-c3cc4ccccc4s3)n2)cc1)N1CCC(N2CCCC2)CC1", "assay": "binding, competition with immobilised ligand", "setting": "1 µM", "remaining binding [%]": 87}
{"Compound": "Cc1cnn2ncc(-c3ccnc(N(C)C)n3)c2c1", "assay": "binding", "setting": "1 µM", "remaining binding [%]": 94}
{"Compound": "COc1cnc(Nc2cccc(S(N)(=O)=O)c2)nc1N1CCN(c2ccccc2)CC1", "assay": "binding, competition with immobilised ligand", "setting": "1 µM", "remaining binding [%]": 96}
{"Compound": "CN(C)C(=O)Cn1cc(-c2nc(C3(c4ccc(-c5cnc(N)nc5)cc4)CC3)no2)cn1", "assay": "cell-free assay, competition with immobilised ligand", "setting": "1 µM", "remaining binding [%]": 100}
{"Compound": "C[C@H]1CCN(c2nccc(-c3cnn4ncccc34)n2)C1", "assay": "binding", "setting": "1 µM", "remaining binding [%]": 100}
{"Compound": "O=C(NCCCN1CCOCC1)c1ccc(Nc2ncc(Cl)c(-c3ccc(Cl)s3)n2)cc1", "assay": "binding, competition with immobilised ligand", "setting": "1 µM", "remaining binding [%]": 91}
{"Compound": "CCC(=O)N[C@H]1CC[C@@H](C(=O)N(C)c2ccc(-c3nc4ccccc4o3)cc2)C1", "assay": "cell-free assay, competition with immobilised ligand", "setting": "1 µM", "remaining binding [%]": 73}
{"Compound": "Nc1ncc2c(n1)-c1c([nH]c3ccc(C#CC4CC4)cc13)CCCC2", "assay": "binding, competition with immobilised ligand", "setting": "1 µM", "remaining binding [%]": 100}
{"Compound": "O=C(O)[C@@H]1[C@@H](Cn2nnc3ccccc3c2=O)CC[C@H]1C(=O)c1ccc(OCCC2CCOCC2)cc1", "assay": "cell-free assay, competition with immobilised ligand", "setting": "1 µM", "remaining binding [%]": 100}
{"Compound": "c1cncc(-c2cccc(Nc3nccc(NC4CCCCC4)n3)c2)c1", "assay": "binding, competition with immobilised ligand", "setting": "10 µM", "remaining binding [%]": 89}
{"Compound": "CN(C)c1nccc(-c2cnn3ncccc23)n1", "assay": "binding", "setting": "1 µM", "remaining binding [%]": 100}
{"Compound": "CCCCN(CCCC)C(=O)CN1C[C@@H](c2cc(OC)c3c(c2)OCO3)[C@H](C(=O)O)[C@H]1CC(C)(C)CCC", "assay": "cell-free assay, competition with immobilised ligand", "setting": "1 µM", "remaining binding [%]": 98.5}
